ChEMBL document CHEMBL1154626, “Novel, potent, and selective quinoxaline-based 5-HT(3) receptor ligands. 1. Further structure-activity relationships and pharmacological characterization” (J Med Chem, 2009)
Values belong to the molecule of their own block, whether it stands above or below them.

Legend:
[1] = test system: Rattus norvegicus; assay: Antagonist activity at 5HT3 receptor in iv dosed Sprague-Dawley rat assessed as inhibition of 1-phenylbiguanide-induced bradycardia administered 5 mins before 1-phenylbiguanide challenge measured after 5 to 30 mins post-treatment by von Bezold-Jarisch reflex test; assay type: functional
Summary of the method: (§1)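 Urethane-anesthetized rats, compound given iv. Agonism was scored as the compound itself evoking the von Bezold-Jarisch reflex (bradycardia). Antagonism was tested by giving the compound iv 5, 15 or 30 min before phenylbiguanide (PBG) and scoring the reduction of PBG-evoked bradycardia. ED50 is the dose giving half of the maximal bradycardia evoked by the same compound.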

[2] = target: T1, 5-hydroxytryptamine receptor 3A (Rattus norvegicus, UniProt P35563); assay: Displacement of [3H]LY278584 from 5HT3 receptor in rat cortical homogenate
T1 sequence (P35563 whole entry): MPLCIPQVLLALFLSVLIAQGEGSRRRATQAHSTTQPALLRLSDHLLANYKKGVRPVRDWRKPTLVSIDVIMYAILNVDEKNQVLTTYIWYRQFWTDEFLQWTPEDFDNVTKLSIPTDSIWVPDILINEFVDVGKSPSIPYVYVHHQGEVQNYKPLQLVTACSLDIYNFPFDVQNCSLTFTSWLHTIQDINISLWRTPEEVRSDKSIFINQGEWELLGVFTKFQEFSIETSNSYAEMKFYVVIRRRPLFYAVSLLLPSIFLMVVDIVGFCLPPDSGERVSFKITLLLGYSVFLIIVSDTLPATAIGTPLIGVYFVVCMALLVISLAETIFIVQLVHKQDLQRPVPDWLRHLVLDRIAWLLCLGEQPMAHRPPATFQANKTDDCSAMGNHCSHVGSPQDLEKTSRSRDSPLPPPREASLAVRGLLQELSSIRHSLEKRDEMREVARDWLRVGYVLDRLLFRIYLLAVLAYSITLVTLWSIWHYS
Summary of the method: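 Rat cortical homogenate, competition against [3H]LY278584 binding. Ki is the concentration giving half-maximal inhibition of binding, as the mean ± S.E.M. of three determinations.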

[3] = target: 5-hydroxytryptamine receptor 4 (Cavia porcellus, UniProt O70528); assay: Displacement of [3H]GR-113808 from 5HT4 receptor in guinea pig striatum
[4] = test system: Rattus norvegicus; assay: Agonist activity at 5HT3 receptor in iv dosed Sprague-Dawley rat assessed as induction of bradycardia measured after 5 to 30 mins post-treatment by von Bezold-Jarisch reflex test; assay type: functional; summary of the method: as §1
[5] = Ratio of drug level from brain to plasma in rat at 1 mg/kg, iv; assay type: ADME, organism-based; set-up: dose 1 mg/kg, route intravenous
Summary of the method: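 Rats given a single iv injection (0.25–1 mg/kg) and killed 30 min afterwards. Brain/plasma ratio calculated assuming 1 g tissue equals 1 mL water. Three animals per dose, mean ± SEM.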

[6] = test system: Brain; assay: Drug level in rat brain at 0.5 mg/kg, iv; assay type: ADME, organism-based; set-up: dose 0.5 mg/kg, route intravenous; conditions: in vivo, BLD = below limit of detection
Summary of the method: (§2)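 Rats dosed iv at 0.25–1 mg/kg and sacrificed 30 min after injection. Mean ± SEM of three animals. Brain/plasma ratio assumes 1 g tissue equals 1 mL water.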

[7] = test system: Rattus norvegicus; assay: Plasma concentration in rat at 0.25 mg/kg, iv; assay type: ADME, organism-based; set-up: dose 0.25 mg/kg, route intravenous; conditions: in vivo; summary of the method: as §2
[8] = target: T2, 5-hydroxytryptamine receptor 3A (Cavia porcellus, UniProt O70212); assay: Antagonist activity at 5HT3 receptor in spontaneously beating guinea pig right atrium assessed as inhibition of serotonin-induced maximum response by noncompetitive binding assay; assay type: tissue-based, Cardiac atrium; conditions: read-out: IC50
T2 sequence (O70212 whole entry): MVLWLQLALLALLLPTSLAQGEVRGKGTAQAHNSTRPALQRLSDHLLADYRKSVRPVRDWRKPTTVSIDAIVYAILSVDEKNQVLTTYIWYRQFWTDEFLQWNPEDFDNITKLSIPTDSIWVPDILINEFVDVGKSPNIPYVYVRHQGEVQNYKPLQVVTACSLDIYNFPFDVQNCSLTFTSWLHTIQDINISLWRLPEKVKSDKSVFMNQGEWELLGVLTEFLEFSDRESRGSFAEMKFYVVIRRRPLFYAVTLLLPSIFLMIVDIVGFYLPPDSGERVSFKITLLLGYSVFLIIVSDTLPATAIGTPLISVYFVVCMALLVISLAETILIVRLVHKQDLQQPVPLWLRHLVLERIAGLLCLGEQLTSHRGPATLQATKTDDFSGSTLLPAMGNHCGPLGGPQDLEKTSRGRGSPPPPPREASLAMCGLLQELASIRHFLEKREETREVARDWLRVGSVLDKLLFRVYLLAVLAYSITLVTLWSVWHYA
Summary of the method: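 Spontaneously beating guinea pig right atria, exposed 30 min to test compound at 10 μM, followed by cumulative 5-HT log concentration-response curves versus control. Mean ± SEM of five to seven observations.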

Sequence of 5-hydroxytryptamine receptor 4 (O70528 whole entry): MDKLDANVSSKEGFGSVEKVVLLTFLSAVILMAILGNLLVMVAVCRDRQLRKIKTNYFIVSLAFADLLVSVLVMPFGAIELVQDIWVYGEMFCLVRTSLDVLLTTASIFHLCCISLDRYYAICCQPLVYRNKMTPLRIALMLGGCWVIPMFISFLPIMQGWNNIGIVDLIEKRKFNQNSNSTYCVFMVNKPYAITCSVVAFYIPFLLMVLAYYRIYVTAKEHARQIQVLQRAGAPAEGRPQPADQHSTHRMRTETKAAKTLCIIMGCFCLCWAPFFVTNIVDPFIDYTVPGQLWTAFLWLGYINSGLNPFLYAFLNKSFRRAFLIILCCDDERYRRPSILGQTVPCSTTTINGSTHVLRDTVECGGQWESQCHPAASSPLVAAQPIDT

SMILES: CN1CCN(c2nc3cccc(F)c3n3cccc23)CC1
ID50 [1]: 0.12 mg/kg | Ki ([2]; read-out: Ki): 0.00044 µM

SMILES: c1ccc2nc(N3CCNCC3)ccc2c1 [QUIPAZINE]
Ki [3]: > 10 µM

SMILES: Fc1ccc2c(c1)nc(N1CCN(CCc3cnc[nH]3)CC1)c1cccn12
Ki ([2]; read-out: Ki): 0.33 µM

SMILES: O=C(O)CN1CCN(c2nc3cc(F)ccc3n3cccc23)CC1
ED50 [4]: 0.036 mg/kg | Kp [5]: 0.03 | Drug uptake [6]: BLD | concentration [7]: 0.54 µM | IC50 [8]: 1.88 µM

SMILES: CN1CCN(c2nc3cc(F)ccc3n3cccc23)CC1
ID50 [1]: 0.6 mg/kg | Ki ([2]; read-out: Ki): 0.00081 µM

The next lines start with the values.

Ki ([2]; read-out: Ki): 0.0178 µM
SMILES: Cc1cccc2nc(N3CCN(CCn4ccnc4)CC3)c3cccn3c12

Ki ([2]; read-out: Ki): 0.0222 µM
SMILES: Fc1ccc2c(c1)nc(N1CCN(CCn3ccnc3)CC1)c1cccn12

Ki [2]: 0.0088 µM
SMILES: Cc1cccc2nc(N3CCN(Cc4ccccc4)CC3)c3cccn3c12
